{"source": "paper PMC3034256", "about": "(Chemistry & biology, 2011)", "key": {"[1]": {"biological_target": "SHP1 (Homo sapiens, UniProt P29350)", "sequence (P29350 whole entry)": "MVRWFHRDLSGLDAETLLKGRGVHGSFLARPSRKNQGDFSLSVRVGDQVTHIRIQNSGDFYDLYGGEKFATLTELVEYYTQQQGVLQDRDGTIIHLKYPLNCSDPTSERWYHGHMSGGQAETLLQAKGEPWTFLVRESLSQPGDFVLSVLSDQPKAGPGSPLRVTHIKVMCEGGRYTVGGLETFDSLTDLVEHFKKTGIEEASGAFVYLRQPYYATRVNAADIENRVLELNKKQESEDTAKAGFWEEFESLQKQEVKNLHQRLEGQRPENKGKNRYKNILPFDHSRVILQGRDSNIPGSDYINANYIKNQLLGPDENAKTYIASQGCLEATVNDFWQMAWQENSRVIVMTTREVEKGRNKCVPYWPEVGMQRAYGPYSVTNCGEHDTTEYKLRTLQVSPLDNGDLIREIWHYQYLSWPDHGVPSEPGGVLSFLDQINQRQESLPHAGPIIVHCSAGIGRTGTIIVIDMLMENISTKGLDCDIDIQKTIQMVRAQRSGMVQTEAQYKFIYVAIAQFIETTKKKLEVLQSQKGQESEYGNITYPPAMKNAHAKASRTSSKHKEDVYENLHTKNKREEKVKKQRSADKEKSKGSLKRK", "experiment": "PTP-catalyzed pNPP hydrolysis, SHP1", "assay_type": "biochemical", "in_short": "(§1)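 pNPP hydrolysis was run at 25 °C in 50 mM 3,3-dimethylglutarate, pH 7.0, 1 mM EDTA, ionic strength 0.15 M (NaCl). pNPP was fixed at each enzyme's experimentally determined Km, and reactions were started with enzyme. They were quenched with NaOH and corrected with no-enzyme controls. p-Nitrophenol was read at 405 nm. IC50 was fitted from AI/A0 = IC50/(IC50+[I]).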"}, "[2]": {"biological_target": "T1, PTP1B (Homo sapiens, UniProt P18031)", "T1 sequence (P18031 1-435)": "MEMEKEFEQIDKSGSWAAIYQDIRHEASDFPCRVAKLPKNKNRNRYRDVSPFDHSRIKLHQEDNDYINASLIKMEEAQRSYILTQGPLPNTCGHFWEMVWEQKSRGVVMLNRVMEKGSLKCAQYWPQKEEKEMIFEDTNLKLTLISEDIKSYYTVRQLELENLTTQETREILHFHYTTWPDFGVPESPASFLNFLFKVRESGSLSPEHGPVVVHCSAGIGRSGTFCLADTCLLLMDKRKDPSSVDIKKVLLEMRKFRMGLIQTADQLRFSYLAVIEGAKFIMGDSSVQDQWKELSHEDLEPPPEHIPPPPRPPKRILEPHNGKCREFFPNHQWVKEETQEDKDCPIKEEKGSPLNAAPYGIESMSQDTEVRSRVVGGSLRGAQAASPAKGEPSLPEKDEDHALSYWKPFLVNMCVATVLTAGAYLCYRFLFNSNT", "experiment": "PTP-catalyzed pNPP hydrolysis, PTP1B", "assay_type": "biochemical", "in_short": "as §1"}, "[3]": {"biological_target": "T2, Lyp (Homo sapiens, UniProt Q9Y2R2)", "T2 sequence (Q9Y2R2 1-807)": "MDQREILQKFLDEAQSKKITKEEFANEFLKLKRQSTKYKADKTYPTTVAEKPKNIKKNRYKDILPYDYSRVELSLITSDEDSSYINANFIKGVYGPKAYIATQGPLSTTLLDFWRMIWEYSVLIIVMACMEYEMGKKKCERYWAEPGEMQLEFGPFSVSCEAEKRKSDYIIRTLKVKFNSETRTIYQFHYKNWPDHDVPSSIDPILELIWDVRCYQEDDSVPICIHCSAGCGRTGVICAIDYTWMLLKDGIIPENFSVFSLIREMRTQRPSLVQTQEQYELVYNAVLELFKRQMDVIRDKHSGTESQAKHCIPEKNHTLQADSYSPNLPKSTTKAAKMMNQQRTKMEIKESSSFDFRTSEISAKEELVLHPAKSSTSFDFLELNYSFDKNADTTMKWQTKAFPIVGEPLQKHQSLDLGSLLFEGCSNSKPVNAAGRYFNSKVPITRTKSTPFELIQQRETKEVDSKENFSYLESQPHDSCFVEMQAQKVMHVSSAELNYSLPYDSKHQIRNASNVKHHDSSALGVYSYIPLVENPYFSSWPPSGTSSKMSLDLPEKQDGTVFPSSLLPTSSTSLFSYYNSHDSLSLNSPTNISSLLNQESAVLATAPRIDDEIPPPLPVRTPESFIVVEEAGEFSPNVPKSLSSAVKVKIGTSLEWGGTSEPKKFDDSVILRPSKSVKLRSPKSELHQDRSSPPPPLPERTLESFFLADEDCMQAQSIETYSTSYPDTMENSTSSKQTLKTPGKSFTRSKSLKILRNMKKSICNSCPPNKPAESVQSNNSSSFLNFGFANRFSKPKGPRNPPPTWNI", "experiment": "PTP-catalyzed pNPP hydrolysis, Lyp", "assay_type": "biochemical", "in_short": "as §1"}, "[4]": {"biological_target": "T3, HePTP (Homo sapiens, UniProt P35236)", "T3 sequence (P35236 1-360)": "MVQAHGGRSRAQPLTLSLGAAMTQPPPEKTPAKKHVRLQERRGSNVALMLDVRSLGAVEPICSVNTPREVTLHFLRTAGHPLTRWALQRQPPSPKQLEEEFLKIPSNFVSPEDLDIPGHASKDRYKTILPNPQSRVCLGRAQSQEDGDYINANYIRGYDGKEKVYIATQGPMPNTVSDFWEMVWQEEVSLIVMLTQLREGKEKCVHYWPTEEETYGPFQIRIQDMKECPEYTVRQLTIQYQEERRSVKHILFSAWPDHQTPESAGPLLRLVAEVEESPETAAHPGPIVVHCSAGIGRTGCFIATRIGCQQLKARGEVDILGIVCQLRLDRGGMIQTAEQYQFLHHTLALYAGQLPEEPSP", "experiment": "PTP-catalyzed pNPP hydrolysis, HePTP", "assay_type": "biochemical", "in_short": "as §1"}, "[5]": {"biological_target": "PTPα (Homo sapiens, UniProt P18433)", "sequence (P18433 20-802)": "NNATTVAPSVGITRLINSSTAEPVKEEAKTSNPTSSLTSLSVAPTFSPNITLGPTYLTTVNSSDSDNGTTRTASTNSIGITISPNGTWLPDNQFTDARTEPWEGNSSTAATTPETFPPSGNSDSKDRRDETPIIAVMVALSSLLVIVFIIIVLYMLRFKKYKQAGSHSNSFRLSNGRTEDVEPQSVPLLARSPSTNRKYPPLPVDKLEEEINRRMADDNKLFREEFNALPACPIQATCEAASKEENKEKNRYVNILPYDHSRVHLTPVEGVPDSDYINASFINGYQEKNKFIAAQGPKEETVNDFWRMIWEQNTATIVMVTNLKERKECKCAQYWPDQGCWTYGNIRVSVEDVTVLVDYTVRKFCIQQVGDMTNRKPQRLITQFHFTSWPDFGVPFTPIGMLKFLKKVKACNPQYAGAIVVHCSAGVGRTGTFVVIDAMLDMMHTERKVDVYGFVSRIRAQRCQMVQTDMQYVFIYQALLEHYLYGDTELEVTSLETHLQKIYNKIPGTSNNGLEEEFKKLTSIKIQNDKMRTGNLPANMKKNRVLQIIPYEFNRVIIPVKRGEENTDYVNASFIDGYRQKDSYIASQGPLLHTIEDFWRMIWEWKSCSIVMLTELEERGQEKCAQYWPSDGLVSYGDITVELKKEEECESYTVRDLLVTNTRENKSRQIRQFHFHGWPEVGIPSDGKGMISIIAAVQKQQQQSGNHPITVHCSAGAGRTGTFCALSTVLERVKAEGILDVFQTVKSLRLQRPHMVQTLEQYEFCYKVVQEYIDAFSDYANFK", "experiment": "PTP-catalyzed pNPP hydrolysis, PTPα", "assay_type": "biochemical", "in_short": "as §1"}, "[6]": {"biological_target": "VHR (Homo sapiens, UniProt P51452)", "sequence (P51452 whole entry, species assumed)": "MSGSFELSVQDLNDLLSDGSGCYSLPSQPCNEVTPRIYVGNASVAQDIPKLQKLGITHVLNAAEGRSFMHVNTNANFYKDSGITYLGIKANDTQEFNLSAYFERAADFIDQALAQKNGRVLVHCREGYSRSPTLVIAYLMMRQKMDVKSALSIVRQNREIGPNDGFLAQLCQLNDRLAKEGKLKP", "experiment": "PTP-catalyzed pNPP hydrolysis, VHR", "assay_type": "biochemical", "in_short": "as §1"}, "[7]": {"tested_on": "panel of PTPs", "experiment": "Screen against a panel of PTPs at 10 µM", "assay_type": "biochemical", "details": "10 µM compound, pNPP, pH 7, 25 °C"}, "[8]": {"tested_on": "Jurkat T cells", "experiment": "TCR-mediated ERK1/2 activation in Jurkat T cells", "assay_type": "cell-based", "details": "2 h pretreatment (2 µM), 10 µg/mL anti-CD3"}, "[9]": {"tested_on": "macrophage progenitor cells expressing MIEG3, wild-type SHP2, or SHP2/E76K", "experiment": "GM-CSF induced ERK1/2 activation in macrophage progenitors", "assay_type": "cell-based", "details": "2 µM for 2 hours, GM-CSF 50 ng/mL for 60 minutes", "in_short": "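Bone marrow low-density mononuclear cells were transduced (empty vector, wild-type SHP2 or SHP2/E76K), EGFP-sorted and grown 5 days in M-CSF 100 ng/mL to give macrophage progenitors. These were serum- and growth factor-starved 16 h, pretreated 2 h with DMSO or 2 µM test compound, then left unstimulated or given GM-CSF 50 ng/mL for 60 min. Extracts were immunoblotted for phospho-ERK1/2 and total ERK1/2.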"}, "[10]": {"tested_on": "SHP2/E76K-expressing hematopoietic progenitors", "assay_type": "cell-based", "details": "2 µM for 24 hours, GM-CSF 1 ng/mL, [3H] thymidine", "in_short": "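Transduced, EGFP-sorted bone marrow low-density mononuclear cells (empty vector, wild-type SHP2 or SHP2/E76K) were serum- and growth factor-starved for 6 h. They were then cultured in complete medium with GM-CSF 1 ng/mL, with DMSO or 2 µM test compound, for 24 h. Cells were pulsed with [3H]thymidine to measure proliferation. Two independent experiments, cultures in triplicate.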"}, "[11]": {"tested_on": "PP1", "details": "biochemical assays; cited from earlier work"}}}
{"compound": "C=C/C(=C/C(=O)C[C@H](C)C[C@@H](C)CC[C@H](O)[C@H](C)C(=O)C[C@@H](O)[C@H](C)[C@@H](C)OC(=O)C[C@@H](O)C1=C(C)C(=O)OC1=O)CC", "note": "[TTN, tautomycetin]", "values": [{"measurement": "IC50", "setting": "[1]", "value": "14.6 ± 1.1", "unit": "µM"}, {"measurement": "IC50", "setting": "[2]", "value": "41.2 ± 4.4", "unit": "µM"}, {"measurement": "IC50", "setting": "[3]", "value": "20 ± 2", "unit": "µM"}, {"measurement": "IC50", "setting": "[4]", "value": "> 50", "unit": "µM"}, {"measurement": "IC50", "setting": "[5]", "value": "> 50", "unit": "µM"}, {"measurement": "IC50", "setting": "[6]", "value": "> 50", "unit": "µM"}, {"measurement": "inhibition of the rest of the PTP panel (other than SHP2)", "setting": "[7]", "value": "< 30", "unit": "%"}, {"measurement": "effect on TCR-mediated ERK1/2 activation", "setting": "[8]", "value": "strongly reduced"}, {"measurement": "effect on ERK1/2 hyperactivation in SHP2/E76K-expressing cells", "setting": "[9]", "value": "effectively inhibited"}, {"measurement": "effect on GM-CSF induced ERK1/2 activation", "setting": "[9]", "value": "abrogated"}, {"measurement": "effect on proliferation of SHP2/E76K-expressing progenitors", "setting": "[10]", "value": "effectively reduced"}, {"measurement": "inhibition of PP1", "setting": "[11]", "value": "low nM range"}]}
